{"data": "Published values of several laboratories"}
{"Structure (SMILES)": "COc1ccc(F)cc1C(=O)NCc1ccc(-c2nn([C@@H](C)C(F)(F)F)c(N)c2C(N)=O)cc1", "host": "human", "medium": "plasma", "route": "oral", "dose": "200 mg", "setting": "single dose", "measurement": "AUC(0-inf)", "result": "80800 ng·h/mL"}
{"Structure (SMILES)": "O=C(COc1ccc(Cl)cc1)NC12CC(c3nnc([C@H]4C[C@@H](OC(F)(F)F)C4)o3)(C1)C2", "host": "human", "medium": "plasma", "route": "oral", "dose": "200 mg", "setting": "multiple doses, once daily, steady state, healthy volunteers", "measurement": "AUC", "result": "242 µM·h"}
{"Structure (SMILES)": "COc1ccc2c(c1)CN(C(=O)CCN1CCC(Cc3ccccc3)CC1)CC[S@@+]2[O-]", "host": "male human", "medium": "plasma", "route": "intravenous", "dose": "0.6 mg/kg", "setting": "healthy volunteers", "measurement": "AUC(0-t)", "result": "3180 ng·h/mL"}
{"Structure (SMILES)": "COc1ccc(-c2c(Nc3ccccn3)[nH]c3c(C4=CCCCC4)c(-c4ccccc4)nn3c2=O)cc1", "host": "human", "medium": "plasma", "route": "oral", "dose": "400 mg once daily", "setting": "multiple doses, steady state, patients", "measurement": "AUC(0-t)", "result": "57300 ng·h/mL"}
{"Structure (SMILES)": "CC(C)[C@@H](CS(=O)(=O)C(C)C)N1C(=O)[C@@](C)(CC(=O)O)C[C@H](c2cccc(Cl)c2)[C@H]1c1ccc(Cl)cc1", "host": "FVB mouse", "medium": "brain", "route": "oral", "dose": "20 mg/kg", "measurement": "unbound tissue/plasma ratio", "result": 0.005}
{"Structure (SMILES)": "CC(=O)N(C)[C@H]1CCN(C(=O)c2cnc3c(c2)C[C@](C)(c2ccc(F)cc2)N3)C1", "host": "male human", "medium": "plasma", "route": "oral", "dose": "15 mg", "setting": "multiple doses, once daily, steady state", "measurement": "AUC(0-t)", "result": "1.97 µM·h"}
{"Structure (SMILES)": "CC(C)n1c(C2CCNCC2)nc2c([N+](=O)[O-])c(Br)c(Br)cc21", "host": "human", "medium": "plasma", "route": "oral", "dose": "125 mg", "setting": "patients", "measurement": "AUC(0-t)", "result": "1760 ng·h/mL"}
{"Structure (SMILES)": "NCc1cc2c(cc1F)C(=O)N(C1CCC(=O)NC1=O)C2 (centres unmarked)", "host": "male cynomolgus monkey", "medium": "plasma", "route": "oral", "dose": "0.3 mg/kg", "measurement": "Tmax", "result": "2 h"}
